Series [1] is described as follows: Clearance in mouse liver microsomes at 1 uM incubated for 10 mins by LC-MS/MS method. In kind it is ADME, Microsome. The method in brief:
(§1)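 Liver microsomes (human or mouse, 0.5 mg/mL) in 100 mM potassium phosphate pH 7.4 with 1 μM compound, prewarmed 10 min at 37 °C, started with NADPH (10 mM); stopped at 0, 3, 6, 9, 15, 30 min with ice-cold methanol containing tolbutamide internal standard; LC-MS/MS. Hepatic clearance (mL/min/kg) calculated from intrinsic clearance.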

Series [2] has as its target Histone deacetylase (Homo sapiens) (UniProt Q13547+O15379+Q9UBN7+Q92769+Q9UQL6+Q8WUI4+Q9BY41+Q96DB2+P56524+Q9UKV0+Q969S8). Put plainly: Inhibition of Class 1 histone deacetylase in human HeLa cells assessed as induction in p21 protein expression at 3 uM incubated for 16 hrs by luciferase reporter gene assay relative to HDAC inhibitor entinostat. In kind it is cell-based. Also noted: scale not given: the % may be the effect or the level left.

The nature of series [3]: Clearance in human liver microsomes at 1 uM incubated for 10 mins by LC-MS/MS method. The format is ADME, Microsome. The method in brief:
as §1
Background: Liver microsomes are a subcellular fraction often used to study metabolism.

Data on 30 compounds can be found in ChEMBL document CHEMBL2177000, “Pharmacokinetic optimization of class-selective histone deacetylase inhibitors and identification of associated candidate predictive biomarkers of hepatocellular carcinoma tumor response” (J Med Chem, 2012).

As to `Nc1ccccc1NC(=O)/C=C/c1ccc([C@H]2CN(CC(F)F)C[C@@H]2C(=O)Nc2ccc(Cl)cc2)cc1` (racemic), the CLhep predicted at 1 µM in series [1] is 2.94 L/h/kg; in series [3] it was 0.96 L/h/kg. Also, the Activity in series [2] came out at 90%.
For `CN1C[C@H](C(=O)Nc2cccnc2)[C@@H](c2ccc(/C=C/C(=O)Nc3ccccc3N)cc2)C1` (racemic), the CLhep predicted at 1 µM was 2.46 L/h/kg in series [1] and 0.6 L/h/kg in series [3]. In series [2], the Activity was determined as 80%.
The corresponding values for `CN1C[C@H](C(=O)Nc2ccc(Cl)cc2)[C@@H](c2ccc(/C=C/C(=O)Nc3ccccc3N)nc2)C1` (racemic) are 2.28 L/h/kg, 0.72 L/h/kg and greater than 300%.
The corresponding values for `CN1C[C@H](C(=O)Nc2ccc(F)c(Cl)c2)[C@@H](c2ccc(/C=C/C(=O)Nc3ccccc3N)cc2)C1` (racemic) are 2.04 L/h/kg, 0.9 L/h/kg and 180%.
Consider `N#CCN1C[C@H](C(=O)Nc2ccc(Cl)cc2)[C@@H](c2ccc(/C=C/C(=O)Nc3ccccc3N)cc2)C1` (racemic), for which the CLhep predicted at 1 µM in series [1] was 3.06 L/h/kg; in series [3], 1.02 L/h/kg. In series [2], the Activity is 190%.
For `CN1C[C@H](C(=O)Nc2ccc(C(F)(F)F)cc2)[C@@H](c2ccc(/C=C/C(=O)Nc3ccccc3N)cc2)C1` (racemic), the CLhep predicted at 1 µM in series [1] is 1.38 L/h/kg; in series [3] it was 0.36 L/h/kg. Also, the Activity in series [2] amounted to 10%.
With `CN1C[C@H](C(=O)Nc2ccc(Cl)cc2)[C@@H](c2cnc(/C=C/C(=O)Nc3ccccc3N)cn2)C1` (racemic), the CLhep predicted at 1 µM is 1.5 L/h/kg in series [1] and 0.66 L/h/kg in series [3]. The Activity in series [2] is greater than 300%.
Consider `CN1C[C@H](C(=O)Nc2ccc(Cl)cc2)[C@@H](c2ccc(/C=C/C(=O)Nc3ccccc3N)cc2)C1` (racemic), for which the Activity in series [2] is 240%.
For `CN1C[C@H](C(=O)Nc2ccc(F)cc2F)[C@@H](c2ccc(/C=C/C(=O)Nc3ccccc3N)cc2)C1` (racemic), the values for the CLhep predicted at 1 µM in series [1] and in series [3] were 1.62 L/h/kg and 0.72 L/h/kg, respectively. Moreover, the Activity in series [2] stood at 180%.
For the compound `CN1C[C@H](C(=O)Nc2ccccc2)[C@@H](c2ccc(/C=C/C(=O)Nc3ccccc3N)cc2)C1` (racemic), the CLhep predicted at 1 µM is 4.02 L/h/kg in series [1] and 0.42 L/h/kg in series [3]. Further, the Activity in series [2] is 270%.
As for `CN1C[C@H](C(=O)N2CCCCC2)[C@@H](c2ccc(/C=C/C(=O)Nc3ccccc3N)cc2)C1` (racemic), the CLhep predicted at 1 µM in series [1] is 2.52 L/h/kg; in series [3], 0.54 L/h/kg. The Activity in series [2] came out at 10%.
The corresponding values for `CN1C[C@H](C(=O)NC2CCCC2)[C@@H](c2ccc(/C=C/C(=O)Nc3ccccc3N)cc2)C1` (racemic) are 3.66 L/h/kg, 0.54 L/h/kg and 180%.
For `CN1C[C@H](C(=O)Nc2ccc(Br)cc2)[C@@H](c2ccc(/C=C/C(=O)Nc3ccccc3N)cc2)C1` (racemic), in that order: 0.96 L/h/kg, 0.18 L/h/kg and 40%.
Consider `CN1C[C@H](C(=O)Nc2ccc(Cl)cn2)[C@@H](c2ccc(/C=C/C(=O)Nc3ccccc3N)cc2)C1` (racemic), for which the CLhep predicted at 1 µM in series [1] was 1.86 L/h/kg; in series [3], 0.78 L/h/kg. In series [2], the Activity came out at 150%.
In the case of `Cc1cc(NC(=O)[C@H]2CN(C)C[C@@H]2c2ccc(/C=C/C(=O)Nc3ccccc3N)cc2)ccc1F` (racemic), the CLhep predicted at 1 µM in series [1] is 3.72 L/h/kg; in series [3], 0.9 L/h/kg. For the same compound, in series [2], the Activity stood at 200%.
Regarding `COc1cccc(NC(=O)[C@H]2CN(C)C[C@@H]2c2ccc(/C=C/C(=O)Nc3ccccc3N)cc2)c1` (racemic), the CLhep predicted at 1 µM in series [1] is 3.9 L/h/kg; in series [3], 0.84 L/h/kg. The Activity in series [2] came out at 170%.
On to `Nc1ccccc1NC(=O)/C=C/c1ccc([C@H]2CN(C3COC3)C[C@@H]2C(=O)Nc2ccc(Cl)cc2)cc1` (racemic), for which the CLhep predicted at 1 µM in series [1] was 2.52 L/h/kg; in series [3], 0.78 L/h/kg. Moreover, the Activity in series [2] is 90%.
Take `COCCN1C[C@H](C(=O)Nc2ccc(Cl)cc2)[C@@H](c2ccc(/C=C/C(=O)Nc3ccccc3N)cc2)C1` (racemic): the CLhep predicted at 1 µM was 4.32 L/h/kg in series [1] and 0.36 L/h/kg in series [3]. The Activity in series [2] turned out to be 250%.
The corresponding values for `Cc1cc(NC(=O)[C@H]2CN(C)C[C@@H]2c2ccc(/C=C/C(=O)Nc3ccccc3N)cc2)ccc1Cl` (racemic) are 3.9 L/h/kg, 0.9 L/h/kg and 210%.
Regarding `CN1C[C@H](C(=O)Nc2ccc(C#N)cc2)[C@@H](c2ccc(/C=C/C(=O)Nc3ccccc3N)cc2)C1` (racemic), the CLhep predicted at 1 µM in series [1] is 2.1 L/h/kg; in series [3] it was 0.06 L/h/kg. Also, in series [2], the Activity amounted to 80%.
On to `CCN(CC)C(=O)N1C[C@H](C(=O)Nc2ccc(Cl)cc2)[C@@H](c2ccc(/C=C/C(=O)Nc3ccccc3N)cc2)C1` (racemic), for which the CLhep predicted at 1 µM in series [1] was 4.98 L/h/kg; in series [3], 1.14 L/h/kg. The Activity in series [2] turned out to be 90%.
As for `CC(C)NC(=O)[C@H]1CN(C)C[C@@H]1c1ccc(/C=C/C(=O)Nc2ccccc2N)cc1` (racemic), the results for the CLhep predicted at 1 µM in series [1] and in series [3] were 0.72 L/h/kg and 0.48 L/h/kg, respectively. Also, the Activity in series [2] is 70%.
For the compound `COc1ccc(NC(=O)[C@H]2CN(C)C[C@@H]2c2ccc(/C=C/C(=O)Nc3ccccc3N)cc2)cc1` (racemic), the CLhep predicted at 1 µM is 3.24 L/h/kg in series [1] and 0.84 L/h/kg in series [3]. In addition, the Activity in series [2] was 170%.
On to `CN1C[C@H](C(=O)Nc2ccncc2)[C@@H](c2ccc(/C=C/C(=O)Nc3ccccc3N)cc2)C1` (racemic), for which the Activity in series [2] was 50%.
In the case of `CCN1C[C@H](C(=O)Nc2ccc(Cl)cc2)[C@@H](c2ccc(/C=C/C(=O)Nc3ccccc3N)cc2)C1` (racemic), the CLhep predicted at 1 µM was 2.1 L/h/kg in series [1] and 0.72 L/h/kg in series [3]. Moreover, in series [2], the Activity was determined as 170%.
Consider `CN1C[C@H](C(=O)Nc2cccc(Cl)c2)[C@@H](c2ccc(/C=C/C(=O)Nc3ccccc3N)cc2)C1` (racemic), for which the values for the CLhep predicted at 1 µM in series [1] and in series [3] were 3.48 L/h/kg and 0.42 L/h/kg, respectively. Also, the Activity in series [2] came out at 230%.
As to `CC(C)c1ccc(NC(=O)[C@H]2CN(C)C[C@@H]2c2ccc(/C=C/C(=O)Nc3ccccc3N)cc2)cc1` (racemic), the CLhep predicted at 1 µM was 3.24 L/h/kg in series [1] and 0.6 L/h/kg in series [3]. Also, in series [2], the Activity worked out at 70%.
With `CN1C[C@H](C(=O)Nc2ccc(F)c(Br)c2)[C@@H](c2ccc(/C=C/C(=O)Nc3ccccc3N)cc2)C1` (racemic), the values for the CLhep predicted at 1 µM in series [1] and in series [3] were 2.58 L/h/kg and 0.9 L/h/kg, respectively. In addition, the Activity in series [2] amounted to 200%.
For `Cc1ccc(NC(=O)[C@H]2CN(C)C[C@@H]2c2ccc(/C=C/C(=O)Nc3ccccc3N)cc2)cn1` (racemic), in that order: 3.42 L/h/kg, 0.48 L/h/kg and 130%.
For `Nc1ccccc1NC(=O)/C=C/c1ccc([C@H]2CN(CCF)C[C@@H]2C(=O)Nc2ccc(Cl)cc2)cc1` (racemic), in that order: 3.06 L/h/kg, 1.02 L/h/kg and 180%.
